The record followed here is ChEMBL document CHEMBL3421540, “Ensemble-based virtual screening for cannabinoid-like potentiators of the human glycine receptor α1 for the treatment of pain” (J Med Chem, 2015).

The source made the active and inactive calls. The calls are words filed in the database; no cut-off is given here.

Type in all cases: cell-based
Assay [1] has as its target T1, Glycine receptor subunit alpha-1 (Homo sapiens) (UniProt P23415).
T1 sequence (whole entry): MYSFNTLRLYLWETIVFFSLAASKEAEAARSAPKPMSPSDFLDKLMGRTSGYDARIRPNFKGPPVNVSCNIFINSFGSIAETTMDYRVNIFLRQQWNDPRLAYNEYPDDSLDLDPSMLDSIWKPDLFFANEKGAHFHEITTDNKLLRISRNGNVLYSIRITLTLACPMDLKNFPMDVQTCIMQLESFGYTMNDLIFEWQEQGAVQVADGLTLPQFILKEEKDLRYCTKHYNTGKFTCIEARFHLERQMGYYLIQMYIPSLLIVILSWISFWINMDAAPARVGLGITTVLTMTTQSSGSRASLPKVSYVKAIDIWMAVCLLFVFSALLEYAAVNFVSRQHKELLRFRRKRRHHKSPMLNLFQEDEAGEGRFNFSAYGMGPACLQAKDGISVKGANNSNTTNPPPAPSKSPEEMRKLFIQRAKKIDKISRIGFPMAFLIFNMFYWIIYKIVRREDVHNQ
The assay is described as follows: Potentiation of human GlyR-alpha1 expressed in Xenopus laevis oocytes assessed as induction of glycine-activated currents at 10 uM after 1 to 4 days by two-electrode voltage clamp assay relative to control. Put shortly:
(§1)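 RNA for hGlyR-α1 (25−50 ng) injected into stage 5−6 Xenopus laevis oocytes held at 17 °C in modified Barth's solution; two-electrode voltage clamp 1−4 days post-injection at −60 mV holding potential. Bath: 96 mM NaCl, 2 mM KCl, 1.8 mM CaCl2, 1 mM MgCl2, 5 mM HEPES, pH 7.0. Compound coapplied with glycine at EC5; potentiation of current scored.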
(Two-electrode voltage clamp holds a large cell at a set potential and records current.)

Assay [2] addresses T2, Glycine receptor subunit alpha-1 (Homo sapiens, UniProt P23415).
T2 sequence (P23415 whole entry): T1 sequence (whole entry)
Description: Potentiation of human GlyR-alpha1 expressed in Xenopus laevis oocytes assessed as induction of glycine-activated currents after 1 to 4 days by two-electrode voltage clamp assay. Put shortly:
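hGlyR-α1 RNA (25−50 ng) injected into stage 5−6 Xenopus oocytes, held at 17 °C in modified Barth's solution. Recorded 1−4 days later by two-electrode voltage clamp at −60 mV in 96 mM NaCl, 2 mM KCl, 1.8 mM CaCl2, 1 mM MgCl2, 5 mM HEPES, pH 7.0. Compounds coapplied with glycine at EC5, up to 10 μM. EC50 values also derived.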

For assay [3], the target named is T1, Glycine receptor subunit alpha-1 (Homo sapiens). Description: Potentiation of human GlyR-alpha1 expressed in Xenopus laevis oocytes assessed as induction of glycine-activated currents at 1 uM after 1 to 4 days by two-electrode voltage clamp assay relative to control. Put shortly: as §1
The target of assay [4] is Neuronal acetylcholine receptor subunit alpha-7 (Homo sapiens) (UniProt P36544). The assay is described as follows: Modulation of human alpha7 nAChR expressed in Xenopus laevis oocytes assessed as effect on acetylcholine-induced currents at 10 uM after 1 to 4 days by two-electrode voltage clamp assay relative to control. Put shortly:
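α7 nAChR RNA (25−50 ng) injected into stage 5−6 Xenopus oocytes, kept at 17 °C in modified Barth's solution. Two-electrode voltage clamp at −60 mV, 1−4 days post-injection. Bath: 96 mM NaCl, 2 mM KCl, 1.8 mM CaCl2, 1 mM MgCl2, 5 mM HEPES, pH 7.0. Compound coapplied with acetylcholine at EC50, used because of fast desensitization.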

Neuronal acetylcholine receptor subunit alpha-7 (Homo sapiens), sequence (P36544 whole entry): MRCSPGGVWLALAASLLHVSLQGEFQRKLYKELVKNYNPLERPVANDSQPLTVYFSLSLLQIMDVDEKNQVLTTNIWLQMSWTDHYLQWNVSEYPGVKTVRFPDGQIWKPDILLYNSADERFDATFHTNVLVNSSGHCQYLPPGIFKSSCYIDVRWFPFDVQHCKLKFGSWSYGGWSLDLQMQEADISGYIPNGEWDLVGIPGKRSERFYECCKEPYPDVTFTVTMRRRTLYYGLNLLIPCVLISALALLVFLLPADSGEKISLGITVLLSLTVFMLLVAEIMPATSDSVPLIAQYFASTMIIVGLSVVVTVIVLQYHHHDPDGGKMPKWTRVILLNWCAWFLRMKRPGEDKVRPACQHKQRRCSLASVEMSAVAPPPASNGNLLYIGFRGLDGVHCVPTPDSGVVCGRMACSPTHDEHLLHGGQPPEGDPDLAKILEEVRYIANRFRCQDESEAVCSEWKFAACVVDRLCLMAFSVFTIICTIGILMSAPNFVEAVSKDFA

Regarding `CCCc1nc2c(C)cc(-c3nc4ccccc4n3C)cc2n1Cc1ccc(-c2ccccc2C(=O)O)cc1`, in assay [1], the %max is 210%. In addition, in assay [2], the EC50 (in general, the concentration needed to bring the measured effect to its halfway point) came out at 3200 nM. Further, the Activity in assay [3] came out at 120%.

As to `C[C@@H](NCCCc1cccc(C(F)(F)F)c1)c1cccc2ccccc12`, the %max in assay [1] is 210%. In addition, the outcome in assay [4] was inactive. In addition, the EC50 in assay [2] was 320 nM. For the same compound, the Activity in assay [3] came to 182%.

In the case of `COc1ccc(-c2ccc3cc(C(=O)O)ccc3c2)cc1C12CC3CC(CC(C3)C1)C2`, in assay [1], the %max came to 260%. For the same compound, in assay [4], the outcome was inactive. In addition, the EC50 in assay [2] is 1300 nM. The Activity in assay [3] worked out at 172%.

In the case of `CC1=C(CC(=O)O)c2cc(F)ccc2/C1=C\c1ccc([S+](C)[O-])cc1` (centres undefined), the outcome in assay [4] was inactive. The EC50 in assay [2] is 380 nM.

Consider `O=C1NCN(c2ccccc2)C12CCN(CCCC(c1ccc(F)cc1)c1ccc(F)cc1)CC2`, for which the EC50 in assay [2] came out at 1200 nM.

As for `COc1cc(OC)c(NC(=O)Nc2cc(C)on2)cc1Cl`, in assay [1], the %max is 103%. Further, the Activity in assay [3] worked out at 102%.

Turning to `Cc1nc2c([nH]1)-c1ccccc1N(C(=O)c1ccc(NC(=O)c3ccccc3-c3ccccc3)cc1)CC2`, the %max in assay [1] amounted to 107%. Further, the Activity in assay [3] came to 106%.

For `COc1ccc(CCN2CCC(Nc3nc4ccccc4n3Cc3ccc(F)cc3)CC2)cc1` [ASTEMIZOLE], the %max in assay [1] worked out at 280%. Also, the EC50 in assay [2] was 4200 nM. Further, in assay [3], the Activity is 122%.

As for `C=C1CC[C@H](O)C/C1=C/C=C1\CCC[C@]2(C)[C@@H]([C@H](C)CCCC(C)C)CC[C@@H]12` [CHOLECALCIFEROL], the %max in assay [1] was determined as 220%. For the same compound, in assay [4], the outcome was inactive. Moreover, the EC50 in assay [2] turned out to be 400 nM. The Activity in assay [3] was determined as 216%.

As to `CCCCCc1cc(O)c2c(c1)OC(C)(C)[C@@H]1CCC(C)=C[C@@H]21` [DRONABINOL], the %max in assay [1] came to 260%. Moreover, in assay [2], the EC50 stood at 1300 nM. In addition, the Activity in assay [3] came to 162%.

`C[C@]12C=CC(=O)N[C@@H]1CC[C@@H]1[C@@H]2CC[C@]2(C)[C@@H](C(=O)Nc3cc(C(F)(F)F)ccc3C(F)(F)F)CC[C@@H]12` [DUTASTERIDE]: in assay [4], the result was inactive. In assay [2], the EC50 is 330 nM.

Consider `OC(c1cc(C(F)(F)F)nc2c(C(F)(F)F)cccc12)C1CCCCN1` (centres undefined) [MEFLOQUINE], for which the %max in assay [1] was found to be 220%. Also, the 50% effective concentration (EC50) in assay [2] was found to be 2500 nM. The Activity in assay [3] came to 126%.

`O=c1[nH]c2ccccc2n1C1CCN(CCCC(c2ccc(F)cc2)c2ccc(F)cc2)CC1` [PIMOZIDE]: in assay [1], the %max stood at 510%. Further, the result in assay [4] was inactive. In assay [2], the EC50 stood at 1700 nM. In addition, in assay [3], the Activity amounted to 219%.

On to `CNC(=O)c1cc(Oc2ccc(NC(=O)Nc3ccc(Cl)c(C(F)(F)F)c3)c(F)c2)ccn1` [REGORAFENIB], for which the %max in assay [1] was 200%. The EC50 in assay [2] was determined as 1800 nM. Moreover, the Activity in assay [3] stood at 116%.

Consider `Cc1nc2n(c(=O)c1CCN1CCC(c3noc4cc(F)ccc34)CC1)CCCC2` [RISPERIDONE], for which the %max in assay [1] was 190%. Moreover, in assay [4], the result was inactive. In addition, the half-maximal effective concentration (EC50) in assay [2] came to 320 nM. Further, the Activity in assay [3] was found to be 180%.
